Screens deposited in PubChem by several laboratories.
CRFR2-BP antag: antagonists of CRF-binding protein/CRF-R2 receptor complex; AID 588475; 350,000 tested, 0.59% active; HEK293 CRF-R2/CRF-BP, CRF-induced calcium fluorescence; inhibition, % at 11.8 µM;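 active means inhibition of the ligand-induced calcium signal above about 50% at the single tested concentration, limit read from the data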
TAAR1 antag: human TAAR1 antagonism; Q96RJ0; CHO RD-HGA16 TAAR1, Fluo-8 calcium fluorescence, antagonist; inhibition, % at 3 µM; 360,000 tested, 1.5% active; AID 624466;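 active means inhibition above a per-plate cutoff, the mean inhibition of test compounds on that plate plus 3 SD, cut at about 49% in these data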
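Material: CHO RD-HGA16 cells bearing hTAAR1; compound dosing: one-point dosing, 3 µM nominal final; schedule: dye loading 75 min at 37 °C, then 30 min room temperature; measured by: calcium fluorescence with Fluo-8; control set: vehicle and agonist controls; replication: n of 1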
TAAR1 agonist: human TAAR1 agonism; activation, % at 3 µM; AID 624467; Q96RJ0; CHO RD-HGA16 TAAR1, Fluo-8 calcium fluorescence; vehicle wells 0%, saturating PEA agonist 100%; 360,000 tested, 0.99% active;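 active means activation above the mean activation of all test compounds in the run plus 3 SD, cut at about 38% in these data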
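Assay system – CHO-derived RD-HGA16 cells with stable Gα16 and human TAAR1 · Compound dosing – one-point dosing at 3 µM (nominal) · Incubation – 17-24 h seeding, 75 min 37 °C dye, 30 min RT · Measured by – kinetic Fluo-8 calcium fluorescence · Control set – DMSO vehicle as 0%, PEA at EC100 as 100% · Repeats – single well for each compound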
ANO1 activ: activates or potentiates the mouse TMEM16A chloride channel. Q8BHY3. HEK293 TMEM16A/YFP-H148Q/I152L, iodide quench fluorescence; hits give low values. B-score at 10 µM. 340,000 tested, 0.3% active;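 active means fluorescence-ratio B-score plate-corrected deviation score at least 3 library SD below zero, with starting fluorescence score within 5 deviations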;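 further: channel opened by trigger with iodide after compound preincubation; score built on the fluorescence ratio of max minus min over baseline; more negative score means more quench and so TMEM16A activation or potentiation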
Target sequence (Q8BHY3 whole entry, looked up): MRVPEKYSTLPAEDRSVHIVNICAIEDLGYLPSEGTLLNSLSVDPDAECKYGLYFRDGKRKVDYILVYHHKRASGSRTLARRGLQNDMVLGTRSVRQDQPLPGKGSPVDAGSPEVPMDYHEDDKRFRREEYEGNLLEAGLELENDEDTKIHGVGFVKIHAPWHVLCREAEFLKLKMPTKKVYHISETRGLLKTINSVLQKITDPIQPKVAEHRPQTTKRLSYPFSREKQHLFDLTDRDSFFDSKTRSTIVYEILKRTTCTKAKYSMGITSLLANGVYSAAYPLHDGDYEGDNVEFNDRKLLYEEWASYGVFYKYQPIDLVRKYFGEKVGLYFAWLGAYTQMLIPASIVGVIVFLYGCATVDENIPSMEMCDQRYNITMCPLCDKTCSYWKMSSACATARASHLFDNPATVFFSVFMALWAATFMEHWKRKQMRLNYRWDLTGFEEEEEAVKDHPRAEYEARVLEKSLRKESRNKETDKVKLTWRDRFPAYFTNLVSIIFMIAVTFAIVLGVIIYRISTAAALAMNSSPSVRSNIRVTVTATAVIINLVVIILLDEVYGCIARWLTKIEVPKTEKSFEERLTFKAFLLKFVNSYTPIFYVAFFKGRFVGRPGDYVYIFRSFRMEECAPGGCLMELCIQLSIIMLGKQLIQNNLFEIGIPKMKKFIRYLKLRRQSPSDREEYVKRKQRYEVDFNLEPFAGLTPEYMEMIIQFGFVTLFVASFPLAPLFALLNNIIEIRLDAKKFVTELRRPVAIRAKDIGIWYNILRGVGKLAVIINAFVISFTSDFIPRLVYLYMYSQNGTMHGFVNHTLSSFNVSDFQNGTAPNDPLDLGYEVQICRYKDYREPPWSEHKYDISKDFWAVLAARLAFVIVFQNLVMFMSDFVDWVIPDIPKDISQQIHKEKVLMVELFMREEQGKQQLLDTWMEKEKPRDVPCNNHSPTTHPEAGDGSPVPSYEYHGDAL
TMEM16A inh: mouse TMEM16A channel inhibition, primary screen. Q8BHY3. HEK293 TMEM16A/YFP iodide influx fluorescence, ionomycin. normalized B-score (activity score, 25-100; higher = stronger inhibition) at 10 µM. 310,000 tested, 1.2% active;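 active means ratio plate-corrected score three or more library SD toward inhibition, starting fluorescence score within five deviations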;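 further: score derived from kinetic fluorescence span divided by baseline fluorescence per well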
CRFR2-BP ag: CRF-BP/CRF-R2 complex agonism; activation, % at 13.2 µM; AID 588473; 350,000 tested, 0.46% active; HEK293 CRF-R2/CRF-BP, calcium dye fluorescence (FLIPR); percent of saturating CRF peptide response;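 active means activation of at least 50%, plus an integration ratio under a set limit after plate pattern correction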
nonsel antag count: nonselective antagonism, TAAR1 counter-screen. counterscreen cell line, calcium fluorescence, antagonist mode. AID 651780. shares compounds with TAAR1 antag. inhibition, % at 3 µM. 2,400 tested, 77% active; in the data active means inhibition above about 22%;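 further: CHO-Ga16 host cells stimulated with ATP at an EC80 level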
TAAR1 antag conf: human TAAR1 antagonism, confirmed | shares compounds with TAAR1 antag | TAAR1-expressing cells, fluorescence antagonist read-out | inhibition, % at 3 µM | 2,400 tested, 40% active | AID 651785; in the data active means inhibition above about 49%;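 further: CHO-Ga16 host cells challenged with agonist PEA near its EC80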
Ga16 nonsel ag: counter-screen for TAAR1 antagonists: nonselective Ga16 agonists | shares compounds with TAAR1 antag | Ga16-expressing cells, calcium fluorescence, agonist counterscreen | activation, % at 3 µM | 2,400 tested, 18% active; in the data active means activation above about 12%
TAAR1 ag counter: counter-screen for human TAAR1 antagonists: TAAR1 agonists | shares compounds with TAAR1 antag | hTAAR1 cell line, fluorescence activation, agonist mode | activation, % at 3 µM | 2,400 tested, 2% active; in the data active means activation above about 37%;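 further: CHO cells stably expressing TAAR1 with calcium dye readout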
Hits are given with their value; – = inactive; · = not tested or not shown; ! = not confirmed by another sample. This is a sample that favours compounds with a hit; in the whole collection about 3.9% have one here.

SMILES	CRFR2-BP antag	TAAR1 antag	TAAR1 agonist	ANO1 activ	TMEM16A inh	CRFR2-BP ag	nonsel antag count	TAAR1 antag conf	Ga16 nonsel ag	TAAR1 ag counter
CCOc1ccc(NC(=O)Cn2nnc(C(=O)NCc3ccc(OC)cc3)c2N)cc1	–	–	–	–	–	–	·	·	·	·
C=CCNC(=O)c1ccccc1NC(=O)c1ccc(Cl)c(S(=O)(=O)Nc2ccccc2)c1	–	55	–	–	–	–	28	–	–	–
O=C(Nc1nc(-c2ccc(S(=O)(=O)N3CCOCC3)cc2)cs1)c1ccccc1	–	59!	–	–	–	–	28	50	–	–
O=C(Nc1nc(-c2ccccc2)c(-c2ccccc2)s1)c1ccc(S(=O)(=O)N2CCCC2)cc1	–	107	–	–	–	–	–	–	–	–
C/C(=N\NC(=O)c1nnn(-c2nonc2N)c1-c1cccs1)c1ccc(O)cc1	–	–	–	–	–	–	·	·	·	·
Cc1ccc(OC2CCN(C(=O)[C@H]3O[C@@H](n4ccc(=O)[nH]c4=O)[C@H](O)[C@@H]3O)CC2)cc1	·	–	–	·	·	·	·	·	·	·
COC(=O)CCN(c1ccccc1)S(=O)(=O)c1cc(-c2cc(C)no2)ccc1C	–	–	–	–	–	–	·	·	·	·
O=C(COC(=O)COc1ccc(Cl)cc1)Nc1cccnc1Cl	–	–	–	·	·	–	·	·	·	·
O=C(N/N=C/c1cccc(O)c1)c1ccc(COc2ccccc2Br)cc1	–	91	–	–	–	–	27	78	–	–
COc1ccc(C(=O)Nc2cccc(NC(=O)c3ccc(OC)c(OC)c3)n2)cc1OC	–	62.1	–	–	–	–	35.3	54.8	–	–
CCN(CC(=O)Nc1cc(Cl)ccc1C)C(=O)C1CCN(c2ncnc3sc(C)c(C)c23)CC1	–	83	–	·	·	–	34	54	–	–
COc1ccc([C@H]2CC(=O)C=C(c3cccc(C(C)C)c3)C2)cc1	–	50	–	–	·	–	–	–	–	–
COc1cc(/C=N/NC(=O)c2ccccn2)ccc1OC(=O)c1ccccc1Br	–	70	–	–	–	–	35	53	–	–
CCOC(=O)/C(C#N)=C(C)/C=C1\Sc2ccccc2N1CC	–	56	–	–	–	122	22	–	18	–
O=C1N/C(=C/c2ccc(Br)cc2)C(O)=C1C=NCc1ccccc1	–	105.0	–	–	–	–	–	–	–	–
Cc1ccc(CNS(=O)(=O)c2cc3c4c(c2)C(C)C(=O)N4CCC3)cc1 (stereo unspecified)	–	–	–	–	–	–	·	·	·	·
COc1ccc2c(C(=O)NCc3ccc4c(c3)OCO4)c(-c3ccc(S(C)(=O)=O)cc3)sc2c1	–	64	–	–	·	–	36	55	–	–
NNC(=O)c1ccc(COc2ccc3c(c2)CCC3)cc1	–	–	–	–	–	–	·	·	·	·
O=C(CCCCn1c(=O)c2ccccc2n(CC(=O)Nc2ccc(F)cc2)c1=O)NCc1ccco1	–	–	–	–	–	–	·	·	·	·
CCOC(=O)COc1ccc(S(=O)(=O)Nc2ccc3c(c2)OCCO3)cc1	–	–	–	–	–	–	·	·	·	·
COCCNC(=O)c1ccc(-c2ccc(OC)cc2C)c2ccoc12	·	–	–	·	·	·	·	·	·	·
CCc1ccc(NC(=O)CCC(=O)N2CCSc3ccccc32)cc1	–	58.7	–	–	–	–	24.8	–	–	–
CCOC(=O)C1=C[C@@H](CC)N(S(=O)(=O)c2ccc([N+](=O)[O-])cc2)[C@H]1c1ccccc1	·	72	–	·	·	·	30	–	–	–
COc1ccccc1NC(=O)C1CC(O)CN1C(=O)Oc1ccccc1 (stereo unspecified)	–	–	–	–	–	–	·	·	·	·
